# Data from PMC6660019 (ACS catalysis, 2019).
# Read-outs that look alike come from different tables or passages of the source.
# Experiments:
# LmbB2 [1] = biological target: T1, LmbB2 (Streptomyces lincolnensis, UniProt Q54355); experiment: LmbB2 catalytic reaction with H2O2, product analysis by HPLC; format: biochemical; details: after normalizing for the percentage of substrate conversion
# LmbB2 [2] = biological target: T1, LmbB2; experiment: Isothermal titration calorimetry; format: binding
# LmbB2 [3] = biological target: T1, LmbB2; experiment: EPR analysis of the ferrous LmbB2-nitrosyl; details: 20 mM ligand; for gave (average g value) of E-NO· complex after addition of ligand: 50 K, E-NO· alone gave = 2.030; for EPR spectroscopic change compared with E-NO· alone: negative controls
# Procedure, shortened: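 His6-tagged LmbB2 expressed in E. coli BL21(DE3) with δ-aminolevulinic acid and ferrous ammonium sulfate, then Ni-affinity purified. 200 µM argon-saturated enzyme reduced anaerobically with 1 mM sodium dithionite, then exposed to excess NO from diethylamine NONOate in a sealed O2-free vial. Phenolic ligands added at 20 mM final. Samples frozen in liquid nitrogen. X-band EPR at 9.4 GHz, 100 kHz modulation, 50 K, 0.05 mW.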
# LmbB2 [4] = biological target: T1, LmbB2; format: biochemical
# LmbB2 [5] = biological target: T1, LmbB2; experiment: Oxygen production; format: biochemical; details: substrate concentration exceeding 200 µM, 1 mM H2O2
# [6] = ^18O-enriched H2O2 (≥ 90% ^18O), normal water
# [7] = ^18O-enriched H2O2 (≥ 90% ^18O), normal water, listed as 3-Fluoro-L-tyrosiTane
# [8] = ^18O-enriched water (88% ^18O), normal H2O2
# [9] = ^18O-enriched water (88% ^18O), normal H2O2, listed as 3-Fluoro-L-tyrosiTane
# [10] = ^18O-enriched water (88% ^18O), normal H2O2, listed as Tyrosine
# [11] = ITC, 100 mM KPi, 50 mM NaCl, pH 8, 20 °C
smiles,measurement,setting,value
"N[C@@H](Cc1ccc(O)c(I)c1)C(=O)O [compound 7, 3-iodo-L-tyrosine]","ratio of 1a formation among substrates 5, 6 and 7",LmbB2 [1],1
same,Kd,LmbB2 [2],7820 ± 180 µM
"N[C@@H](Cc1ccccc1)C(=O)O [compound 2, L-phenylalanine]",gave (average g value) of E-NO· complex after addition of ligand,LmbB2 [3],2.027
same,Kd,LmbB2 [2],318 ± 8 µM
"N[C@@H](Cc1ccc(O)c(F)c1)C(=O)O [compound 5, 3-fluoro-L-tyrosine]","ratio of 1a formation among substrates 5, 6 and 7",LmbB2 [1],4.5
same,Dehalogenation and Hydroxylation product (1a) ^16O/^16O,LmbB2 [4]; [6],30.3 ± 1.0%
same,Dehalogenation and Hydroxylation product (1a) ^16O/^18O,LmbB2 [4]; [6],69.7%
same,Hydroxylation product ^16O/^16O,LmbB2 [4]; [6],15.5 ± 0.2%
same,Hydroxylation product ^16O/^18O,LmbB2 [4]; [6],84.5%
same,Dehalogenation and Hydroxylation product (1a) ^16O/^18O,LmbB2 [4]; [7],69.7 ± 1.0%
same,Hydroxylation product ^16O/^18O,LmbB2 [4]; [7],84.5 ± 0.2%
same,Dehalogenation and Hydroxylation product (1a) ^16O/^16O,LmbB2 [4]; [8],36.2%
same,Dehalogenation and Hydroxylation product (1a) ^16O/^18O,LmbB2 [4]; [8],51.5%
same,Dehalogenation and Hydroxylation product (1a) ^18O/^18O,LmbB2 [4]; [8],12.3%
same,Hydroxylation product ^16O/^16O,LmbB2 [4]; [8],57.3%
same,Hydroxylation product ^16O/^18O,LmbB2 [4]; [8],35.8%
same,Hydroxylation product ^18O/^18O,LmbB2 [4]; [8],6.9%
same,Dehalogenation and Hydroxylation product (1a) ^16O/^16O,LmbB2 [4]; [9],36.2 ± 0.9%
same,Dehalogenation and Hydroxylation product (1a) ^16O/^18O,LmbB2 [4]; [9],51.5 ± 0.7%
same,Dehalogenation and Hydroxylation product (1a) ^18O/^18O,LmbB2 [4]; [9],12.3 ± 1.2%
same,Hydroxylation product ^16O/^16O,LmbB2 [4]; [9],57.3 ± 1.6%
same,Hydroxylation product ^16O/^18O,LmbB2 [4]; [9],35.8 ± 1.6%
same,Hydroxylation product ^18O/^18O,LmbB2 [4]; [9],6.9 ± 0.7%
same,Kd,LmbB2 [2],22.2 ± 1.1 µM
same,binding affinity weaker than the native substrate,LmbB2 [2]; KD of analog versus L-tyrosine (1),around 16 fold
same,rate of oxygen formation,LmbB2 [5],~10 min⁻¹
CC(C)(C)OC(=O)N[C@@H](Cc1ccc(O)cc1)C(=O)O [N-boc-L-tyrosine],EPR spectroscopic change compared with E-NO· alone,LmbB2 [3],no significant EPR spectroscopic change
"N[C@@H](Cc1ccc(O)c(Cl)c1)C(=O)O [compound 6, 3-chloro-L-tyrosine]","ratio of 1a formation among substrates 5, 6 and 7",LmbB2 [1],1.3
same,Kd,LmbB2 [2],346 ± 2 µM
"N[C@@H](Cc1ccc(O)cc1)C(=O)O [compound 1, L-tyrosine]",Hydroxylation product ^16O/^16O,LmbB2 [4]; [6],7.2 ± 0.3%
same,Hydroxylation product ^16O/^18O,LmbB2 [4]; [6],over 90%
same,Hydroxylation product ^16O/^18O,"LmbB2 [4]; ^18O-enriched H2O2 (≥ 90% ^18O), normal water, listed as Tyrosine",92.8 ± 0.3%
same,Hydroxylation product ^16O/^16O,LmbB2 [4]; [8],87.7%
same,Hydroxylation product ^16O/^18O,LmbB2 [4]; [8],11.2%
same,Hydroxylation product ^18O/^18O,LmbB2 [4]; [8],1.0 ± 0.1%
same,Hydroxylation product ^16O/^16O,LmbB2 [4]; [10],87.7 ± 0.9%
same,Hydroxylation product ^16O/^18O,LmbB2 [4]; [10],11.2 ± 0.8%
same,gave (average g value) of E-NO· complex after addition of ligand,LmbB2 [3],2.027
same,Kd,LmbB2 [2],1.35 ± 0.03 µM
same,rate of oxygen formation,LmbB2 [5],zero
"N[C@@H](Cc1ccc(O)c([N+](=O)[O-])c1)C(=O)O [compound 4, 3-nitro-L-tyrosine]",KD,LmbB2 [2]; [11],no detectable thermal change
Cc1ccc(O)cc1 [p-cresol],EPR spectroscopic change compared with E-NO· alone,LmbB2 [3],no significant EPR spectroscopic change
"COc1ccc(C[C@H](N)C(=O)O)cc1 [compound 3, O-methyl-L-tyrosine]",gave (average g value) of E-NO· complex after addition of ligand,LmbB2 [3],2.026
same,Kd,LmbB2 [2]; [11],1290 ± 140 µM
